Each structure is given as a SMILES string. Calls of active or inactive are those of the source. No cut-off for these calls is given here.

Test system in one data set: not listed separately
As to the kind of experiment: Cytotoxicity against rat WB-F344 cells assessed as cell survival rate after 1 hr at 10 uM by MTT assay. In kind it is cell-based. The following applies: read-out: Survival. In short, it runs like this: (§1)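 WB-F344 rat hepatic epithelial stem-like cells were seeded at 1 × 10⁴ cells/well in DMEM with 3% FCS, penicillin and streptomycin, and precultured 24 h at 37 °C in 5% CO₂. Test sample was added in fresh medium for 1 h, then 40 mM D-galactosamine for 24 h; parallel wells without D-galactosamine gave cytotoxicity. MTT (0.5 mg/mL) was added for 3.5 h, formazan dissolved in DMSO and read at 492 nm. Survival is % of normal, mean ± SD, n = 3.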
A general note: Formazan colour is commonly taken as a measure of viable cells.
Take `COc1cc2ccc(=O)oc2cc1O[C@@H]1O[C@H](CO[C@@H]2OC[C@](O)(CO)[C@H]2OC(=O)c2cc(OC)c(O)c(OC)c2)[C@@H](O)[C@H](O)[C@H]1O` [ERYCIBOSIDE B]: the viability at 1 h, 10 µM came out at 47%.

Another data set concerns WB-F344. Put plainly: Hepatoprotective activity in rat WB-F344 cells assessed as inhibition of D-galactosamine-induced cytotoxicity at 100 uM after 1 hrs by MTT assay relative to control treated before D-galactosamine challenge.
Settings: not given
Turning to `COc1cc(C(=O)O[C@H]2C[C@](O)(C(=O)O)C[C@H](OC(=O)/C=C/c3ccc(O)c(O)c3)[C@H]2O)cc(OC)c1O`, the result was inactive.
As to `COc1cc(C(=O)OC[C@@]2(O)CO[C@@H](OC[C@H]3O[C@@H](OC(C)C)[C@H](O)[C@@H](O)[C@@H]3O)[C@@H]2O)cc(OC)c1O`, the outcome was inactive.
On to `COc1cc(C(=O)OC[C@@]2(O)CO[C@@H](OC[C@H]3O[C@@H](Oc4cc5oc(=O)ccc5cc4OC)[C@H](O)[C@@H](O)[C@@H]3O)[C@@H]2O)ccc1O`, for which the outcome was inactive.
With `O=C(O)/C=C/c1ccc(O)c(O)c1`, the result was inactive.
As for `COc1cc2cc(Oc3cc4oc(=O)ccc4cc3OC)c(=O)oc2cc1O`, the outcome was Active.
In the case of `COc1cc(C(=O)O[C@@H]2[C@@H](OC(=O)/C=C/c3ccc(O)c(O)c3)C[C@@](O)(C(=O)O)C[C@@H]2O)cc(OC)c1O`, the outcome was inactive.
As to `COc1cc(C(=O)OC[C@@]2(O)CO[C@@H](OC[C@H]3O[C@@H](OCCc4ccc(O)cc4)[C@H](O)[C@@H](O)[C@@H]3O)[C@@H]2O)cc(OC)c1O`, the outcome was inactive.
In the case of `COc1cc(/C=C/C(=O)NCCc2ccc(O)cc2)ccc1O`, the outcome was inactive.
For `CCOC(=O)[C@]1(O)C[C@@H](O)[C@@H](O)[C@H](OC(=O)/C=C/c2ccc(O)c(O)c2)C1`, the outcome was inactive.
With `CCCCOC(=O)[C@]1(O)C[C@@H](O)[C@@H](O)[C@H](OC(=O)/C=C/c2ccc(O)c(O)c2)C1`, the outcome was inactive.
As to `COc1cc2ccc(=O)oc2cc1O[C@@H]1O[C@H](CO)[C@@H](O)[C@H](O)[C@H]1O[C@@H]1OC[C@](O)(COC(=O)c2cc(OC)c(O)c(OC)c2)[C@H]1O`, the result was inactive.
For the compound `COc1cc(C(=O)O)ccc1O`, the result was inactive.
Regarding `CCOC(=O)[C@]1(O)C[C@@H](O)[C@@H](OC(=O)/C=C/c2ccc(O)c(O)c2)[C@H](OC(=O)/C=C/c2ccc(O)c(O)c2)C1`, the outcome was inactive.
On the same count and under the same terms, next, `COc1cc2ccc(=O)oc2cc1O[C@@H]1O[C@H](CO[C@@H]2OC[C@](O)(COC(=O)c3cc(OC)c(O)c(OC)c3)[C@H]2O)[C@@H](O)[C@H](O)[C@H]1O`: “inactive”; `O=C(O)c1ccc(O)c(O)c1`: “inactive”.
Consider `COC(=O)[C@]1(O)C[C@@H](O)[C@@H](O)[C@H](OC(=O)/C=C/c2ccc(O)c(O)c2)C1`, for which the result was inactive.
The same measure, in the same setting: next, `COc1cc(C(=O)OC[C@@]2(O)CO[C@@H](OC[C@H]3O[C@@H](Oc4cc(OC)c(OC)c(OC)c4)[C@H](O)[C@@H](O)[C@@H]3O)[C@@H]2O)cc(OC)c1O`: “inactive”; `O=C(/C=C/c1ccc(O)c(O)c1)O[C@@H]1C[C@](O)(C(=O)O)C[C@@H](O)[C@H]1O`: “inactive”.
As for `O=C(/C=C/c1ccc(O)cc1)NCCc1ccc(O)cc1`, the outcome was inactive.

Test system in the next data set: not listed separately
Put plainly: (§2) Hepatoprotective activity in rat WB-F344 cells assessed as inhibition of D-galactosamine-induced cytotoxicity at 10 uM after 1 hrs by MTT assay relative to control treated before D-galactosamine challenge. It is filed as functional. The following applies: WB-F344, 1 h. In short, it runs like this:
(§3)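 WB-F344 rat hepatic epithelial stem-like cells, 1 × 10⁴ per well in DMEM with 3% fetal calf serum and penicillin/streptomycin, precultured 24 h at 37 °C in 5% CO₂. Test samples were added in fresh medium for 1 h, then cells were exposed to 40 mM D-galactosamine for 24 h. Readout was MTT 0.5 mg/mL for 3.5 h, formazan dissolved in DMSO, OD at 492 nm. Inhibition (%) = (OD sample − OD control)/(OD normal − OD control) × 100. Values are mean ± SD, n = 3.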
Usually inhibition stands for the drop in the measured response relative to a control, in per cent. With `COc1cc(C(=O)OC[C@@]2(O)CO[C@@H](OC[C@H]3O[C@@H](Oc4c(OC)cc5ccc(=O)oc5c4OC)[C@H](O)[C@@H](O)[C@@H]3O)[C@@H]2O)cc(OC)c1O` [ERYCIBOSIDE F], the inhibition at 10 µM is 15.5%.
Consider `COC(=O)c1cc(OC)c2c(c1-c1c(CO)cc(OC)c3c1OCO3)OCO2` [BICYCLOL], for which the inhibition at 10 µM is 11.2%.
On the same count and under the same terms, then `COc1cc(C(=O)O[C@H]2C[C@](O)(C(=O)O)C[C@H](O)[C@H]2OC(=O)/C=C/c2ccc(O)c(O)c2)cc(OC)c1O`, with 42.2%.

For the next data set, the system named is WB-F344. Described as §2. In kind it is functional.
Settings: not given
In short, it runs like this:
as §3
Regarding `COC(=O)[C@@]1(O)C[C@@H](OC(=O)/C=C/c2ccc(O)c(O)c2)[C@H](O)[C@H](OC(=O)c2cc(OC)c(O)c(OC)c2)C1`, the outcome was inactive.
In the case of `COc1cc(C(=O)OC[C@@]2(O)CO[C@@H](O[C@H]3[C@H](Oc4cc5oc(=O)ccc5cc4OC)O[C@H](CO)[C@@H](O)[C@@H]3O)[C@@H]2O)ccc1O`, the result was inactive.
`COc1cc2cc(-c3cc4cc(OC)c(O)cc4oc3=O)c(=O)oc2cc1O`: the result was inactive.

Test system in a further data set: not listed separately
As to the kind of experiment: Cytotoxicity against rat WB-F344 cells assessed as cell survival rate after 1 hr at 100 uM by MTT assay. In kind it is cell-based. The following applies: read-out: Survival. In short, it runs like this:
as §1
For `COc1cc(C(=O)OC[C@@]2(O)CO[C@@H](OC[C@H]3O[C@@H](Oc4c(OC)cc5ccc(=O)oc5c4OC)[C@H](O)[C@@H](O)[C@@H]3O)[C@@H]2O)cc(OC)c1O` [ERYCIBOSIDE F], the viability at 1 h, 100 µM was determined as 44%.
`COC(=O)c1cc(OC)c2c(c1-c1c(CO)cc(OC)c3c1OCO3)OCO2` [BICYCLOL]: the viability at 1 h, 100 µM came out at 38%.
`COc1cc(C(=O)O[C@H]2C[C@](O)(C(=O)O)C[C@H](O)[C@H]2OC(=O)/C=C/c2ccc(O)c(O)c2)cc(OC)c1O`: the viability at 1 h, 100 µM is 61%.

These data come from ChEMBL document CHEMBL1154898, “Hepatoprotective constituents from the roots and stems of Erycibe hainanesis” (J Nat Prod, 2010).
